High-throughput results from PubChem BioAssay.
A selection: hits, their analogues and other compounds. The true share with any hit is near 3.9%.
SR-BI HDL uptake – inhibitors of SR-BI mediated HDL lipid uptake, primary screen, ldlA[mSR-BI] cells, fluorescence, single point | inhibition, % at 12.5 µM | ldlA[mSR-BI] CHO cells, DiI-HDL uptake fluorescence, 3 h | 320,000 tested, 0.96% active | AID 488896, 2010;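 active = mean replicate inhibition of at least 70% and a set share of replicates each scoring 70 or more; inconclusive = meets just one of the two criteria; inactive = fails both criteria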;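 note: 0% = median of neutral control wells and 100% = median of positive control wells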
ABCB6 inh MLPCN – ABCB6 transporter inhibitors, primary screen, K562-ABCB6 cells, flow cytometry, MLPCN library | ATP-binding cassette sub-family B member 6 (Homo sapiens), Q9NP58 | K562-ABCB6 porphyrin accumulation, 1 h; hits give low values | fluorescence ratio to DMSO, % at 10 µM | 360,000 tested, 0.19% active;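 active = fluorescence ratio to DMSO below 75%, the collection mean minus 3 SD; inconclusive = too few cells collected in the well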;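 note: signal is porphyrin accumulated inside mitochondria; 100% equals median channel fluorescence of DMSO control wells; lower ratio means ABCB6 inhibition with less porphyrin fluorescence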
Target sequence (Q9NP58 whole entry, looked up): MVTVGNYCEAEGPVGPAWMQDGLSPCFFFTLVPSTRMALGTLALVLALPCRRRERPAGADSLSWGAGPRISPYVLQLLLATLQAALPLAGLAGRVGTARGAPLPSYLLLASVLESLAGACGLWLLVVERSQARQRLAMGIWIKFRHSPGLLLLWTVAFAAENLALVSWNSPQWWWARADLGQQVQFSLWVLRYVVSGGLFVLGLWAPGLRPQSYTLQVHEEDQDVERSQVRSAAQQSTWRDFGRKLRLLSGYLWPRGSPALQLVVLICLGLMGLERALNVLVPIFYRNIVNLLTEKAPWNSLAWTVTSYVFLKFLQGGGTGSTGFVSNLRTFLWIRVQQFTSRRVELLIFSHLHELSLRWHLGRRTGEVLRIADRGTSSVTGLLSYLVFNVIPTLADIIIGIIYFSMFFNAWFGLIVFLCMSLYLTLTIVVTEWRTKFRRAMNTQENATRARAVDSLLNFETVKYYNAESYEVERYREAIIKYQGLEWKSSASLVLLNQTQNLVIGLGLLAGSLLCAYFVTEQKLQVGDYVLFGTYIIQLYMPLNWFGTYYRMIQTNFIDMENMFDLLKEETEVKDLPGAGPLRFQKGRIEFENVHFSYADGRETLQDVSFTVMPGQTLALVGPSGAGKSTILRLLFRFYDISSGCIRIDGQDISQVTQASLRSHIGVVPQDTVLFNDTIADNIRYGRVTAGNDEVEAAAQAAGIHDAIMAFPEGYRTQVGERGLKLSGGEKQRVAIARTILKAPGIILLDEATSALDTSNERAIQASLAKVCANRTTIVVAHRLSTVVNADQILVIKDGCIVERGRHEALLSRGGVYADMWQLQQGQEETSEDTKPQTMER
SR-BI uptake up – activators of SR-BI mediated DiI-HDL uptake, primary screen, ldlA[mSR-BI] CHO cells, DiI fluorescence; 3 h; 100 = double the neutral-control signal; activation, % at 12.5 µM; 320,000 tested, 0.096% active;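 active = mean replicate activation of at least 60% and every replicate at or above 60%; inconclusive = mean or all-replicate condition met, but not both; inactive = mean below 60% and not all replicates reaching 60%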;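 note: 0% = median plate neutral-control signal and 100% = twice that signal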
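Test system: SR-BI-overexpressing, LDLR-lacking CHO cells. Measured by: DiI fluorescence, bottom read. Medium: Ham's F12 with 0.5% BSA, HEPES 25 mM, pH 7.4. Timing: 3 h uptake period with compound, 37 °C.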
AHR act – AHR activators, primary screen, cell-based, luminescence, luciferase reporter, human. Aryl hydrocarbon receptor (Homo sapiens), P35869. AHR-responsive luciferase reporter cells. activation, % at 5 µM. 320,000 tested, 2.5% active. AID 2796, 2010; in the data active = activation above about 47%;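 note: 0% = vehicle wells and 100% = reference agonist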
HIF act – HIF pathway transcriptional activators, primary screen, cell-based, U2OS HRE-luciferase, luminescence; U2OS HRE-luciferase reporter; normalized: DMSO 0%, desferrioxamine 100%; 300,000 tested, 0.32% active; AID 1910, 2009; activation, % at 7.5 µM (by protocol);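 active = mean activation of at least 10% of the iron chelator positive control signal, with at least half of replicates also reaching 10%; inconclusive = mean and replicate majority disagree about reaching 10%; inactive = mean and most replicates under 10%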
FXN GAA850 act – FXN promoter activators, primary screen, cell-based, luciferase luminescence, HEK293 lucGAA850; HEK293 lucGAA850 FXN promoter luciferase reporter, 24 h; percent of 10 µM SAHA response; activation, % at 6 µM; 360,000 tested, 0.56% active;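 active = activation above the average of all compounds screened plus 3 SD, cutoff fixed separately per campaign, cut at about 7.5% in these data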;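 note: 0% = DMSO wells and 100% = 10 µM SAHA wells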
* hit, by the source's call; ? = inconclusive; · = no result shown.

SMILES | SR-BI HDL uptake | ABCB6 inh MLPCN | SR-BI uptake up | AHR act | HIF act | FXN GAA850 act
Cc1ccccc1CN1CCN(S(C)(=O)=O)CC1 | -9 | 78 | 9 | 0 | 0 | 0
CCCNc1nc(Nc2ccc(C)c(Cl)c2)c2cnn(C)c2n1 | 39 | 97 | -39 | 64* | 0 | 4
O=C(/C(=C/c1ccc(Cl)cc1)c1nc2ccccc2[nH]1)c1ccccc1 | 12 | 99 | -12 | 35 | 8 | -13
COc1ccc(Nc2nc(-c3ccncc3)nc3ccccc23)cc1 | 80* | 94 | -80 | 9 | 0 | 1
O=C(Nc1ccc2c(c1)OCO2)C1CCN(C(=O)CSc2ncnc3ccccc23)CC1 | 4 | 100 | -4 | 19 | 0 | -3
COc1cc(C(=O)Nc2ccc3c(c2)OCCO3)ccc1OC(F)F | 79* | 106 | -79 | 30 | 3 | 6
COc1ccccc1Nc1nc(-c2sc(NC(=O)CC(C)C)nc2C)cs1 | 38 | 106 | -38 | 71* | -1 | 0
O=C(NC1CC1)C(=O)c1c[nH]c2ccccc12 | -11 | 92 | 11 | 63* | 0 | 1
Clc1ccc(CSc2ccc(-c3ccccn3)nn2)cc1 | · | 98 | · | 4 | 24* | 2
Cc1cc(OC(F)F)ccc1NC(=O)Nc1ccc2c(c1)OCO2 | 8 | 101 | -8 | 66* | 0 | -1
Cc1ccc(C)c(NC(=O)CCc2c(C)nn(-c3ccc(N4CCCCC4)nn3)c2C)c1 | 83* | 94 | -83 | 0 | 0 | -2
CCCC(=O)NC(c1ccc(Cl)cc1Cl)c1ccc2cccnc2c1O (centres undefined) | 5 | 97 | -5 | 0 | 74* | -7
COc1cccc(-c2noc(-c3ccc(Cl)nc3)n2)c1 | -8 | 93 | 8 | 54* | 2 | 5
Cc1cc(C)nc(N/N=C/c2ccc(N3CCOCC3)cc2)n1 | 34 | 99 | -34 | 12 | 0 | 1
Cc1cccc(NC(=O)CSCC(=O)N=c2sccn2C)c1 | -9 | 91 | 9 | 13 | 1 | 3
Cc1ccc(S(=O)(=O)N2CC(O)C[C@H]2C(=O)OCC(=O)c2ccccc2)cc1 (some centres undefined) | -23 | 102 | 23 | 1 | 0 | 2
CCOC(=O)c1cnc(SCc2cccc3ccccc23)nc1N | 26 | 91 | -26 | -1 | 0 | 2
O=C1Nc2ccccc2S/C1=C\C(=O)N1CCCC1 | · | · | · | 64* | 1 | ·
Cc1ccccc1C(=O)NC1CCN(CC(=O)NCc2ccc(F)cc2)CC1 | -13 | 103 | 13 | 1 | 0 | 1
O=S(=O)(c1ccccc1)c1cnc(-c2cccnc2)nc1-c1ccccc1 | -17 | 83 | 17 | -1 | 0 | 2
Cc1ccc(NC(=O)N(Cc2cccs2)Cc2cc3cc4c(cc3[nH]c2=O)OCO4)cc1 | · | · | · | 19 | 0 | ·
O=C(CN1CCN(c2ccccn2)CC1)Nc1ccc([N+](=O)[O-])cc1C(=O)Nc1ccccc1F | 1 | 96 | -1 | 48* | 0 | 1
COc1ccccc1N(C(C)=O)c1nc(C)cc(C)c1C#N | -5 | 98 | 5 | 48* | 0 | -1
CC(=O)N1CCN(C(=O)c2cc3c(s2)CCCC3)CC1 | -8 | 97 | 8 | · | · | -2
COc1ccc(OC)c(CNC(=O)CCc2cn(C)c3ccccc23)c1 | 4 | 96 | -4 | 13 | -1 | 1
SMILES | SR-BI HDL uptake | ABCB6 inh MLPCN | SR-BI uptake up | AHR act | HIF act | FXN GAA850 act
CN(C)CCN(C(=O)/C=C/c1cccs1)c1nc2ccc(F)cc2s1 | 31 | 95 | -31 | 49* | 1 | 3
FC(F)Oc1ccc(NC(=S)NNc2ccnc3cc(Cl)ccc23)cc1 | 95* | 112 | -95 | 7 | 1 | 1
CCn1ncc(C2=NOC(C(=O)Nc3ccc4c(c3)OCO4)C2)c1C (centres undefined) | 31 | 104 | -31 | 4 | 110* | 2
CC(=O)N1N=C(c2cccc(NS(C)(=O)=O)c2)CC1c1ccc2c(c1)OCO2 (centres undefined) | -15 | 102 | 15 | 9 | 2 | 3
Cc1ccc(-c2[nH]ncc2/C=N/n2c(COc3ccccc3C)nc3ccccc3c2=O)cc1 | -11 | 98 | 11 | 25 | -3 | -1
CNC(=O)CN(c1cc(OCCOC)c(Cl)cc1Cl)S(=O)(=O)c1ccccc1 | 2 | 101 | -2 | -1 | 0 | -1
Cc1cc(Nc2ncc(Cl)cc2Cl)n[nH]1 | 9 | 96 | -9 | 54* | 1 | -1
COC(=O)c1cc(S(=O)(=O)NCc2ccccc2OC)cn1C | 6 | 101 | -6 | 3 | 71* | 0
Cc1ccc(OCC(=O)c2cc(C)n(-c3cc(C)on3)c2C)c([N+](=O)[O-])n1 | 24 | 98 | -24 | · | · | -1
COc1ccc(OC)c(C2=NOC(C(=O)N3CCN(c4ccccc4)CC3)C2)c1 (centres undefined) | 71* | 107 | -71 | 1 | 0 | 0
COc1ccc(OC)c(S(=O)(=O)NCc2cccnc2)c1 | -1 | 102 | 1 | -1 | -1 | 0
COc1ccc(-c2cc(C(F)(F)F)nc(SCC(=O)NCc3ccco3)n2)cc1OC | 81* | 118 | -81 | 6 | 0 | 3
Cc1ccc(-n2c(C(C)C)nc3oc4ccccc4c(=O)c3c2=O)cc1 | -14 | 102 | 14 | 75* | 3 | -3
CC(=O)C1=CN(Cc2ccccc2)CCC1=O | -245 | 100 | 245* | · | · | -2
Cc1ccc(C(=O)c2c(C)oc3c2C(=O)C(=O)c2ccccc2-3)cc1 | 40 | 102 | -40 | 40 | 3 | -6
N/C(=N\c1nc2ccccc2o1)NC(=O)c1ccc(Cl)cc1 | 27 | 96 | -27 | 68* | 0 | 3
COc1ccc(N/N=C(/C#N)S(=O)(=O)c2nsc(C)c2C#N)cc1 | 14 | 93 | -14 | 5 | 0 | 1
CCOc1ncccc1C(=O)Nc1nc(C(C)(C)C)cs1 | 18 | 89 | -18 | 59* | 0 | -1
